Active and inactive are the calls of the source. The calls are words filed in the database; no cut-off is given here.

The text below walks through data of ChEMBL document CHEMBL4152337, “Novel indolo-sophoridinic scaffold as Topo I inhibitors: Design, synthesis and biological evaluation as anticancer agents” (Eur J Med Chem, 2018).

For one assay, the system named is HepG2. As to the kind of experiment: Cytotoxicity against human HepG2 cells assessed as reduction in cell viability after 48 hrs by MTT assay. The format is functional, cell-based. The following applies: HepG2, 48 h. An outline of the steps:
(§1)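 Cells at 3–4 × 10⁴/mL in DMEM + 10% FBS, pre-incubated 24 h in 5% CO₂. Then exposed 48 h to serial dilutions at 1, 5, 10, 20 and 50 µM; final DMSO <0.1%. MTT (5 mg/mL solution) added for 4 h at 37 °C, supernatant removed, formazan dissolved in DMSO, colorimetric read-out.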

In the next assay the test system is CNE-2. Briefly: Cytotoxicity against human CNE2 cells assessed as reduction in cell viability after 48 hrs by MTT assay. The format is functional, cell-based. The settings on record: CNE-2, 48 h. An outline of the steps:
as §1

The next assay concerns A549. As to the kind of experiment: Cytotoxicity against human A549 cells assessed as reduction in cell viability after 48 hrs by MTT assay. Type of assay: functional, cell-based. The following applies: A549, 48 h. In short, it runs like this:
as §1

For assay [1], the target named is T1, DNA topoisomerase 1 (Homo sapiens) (UniProt P11387).
T1 sequence (whole entry): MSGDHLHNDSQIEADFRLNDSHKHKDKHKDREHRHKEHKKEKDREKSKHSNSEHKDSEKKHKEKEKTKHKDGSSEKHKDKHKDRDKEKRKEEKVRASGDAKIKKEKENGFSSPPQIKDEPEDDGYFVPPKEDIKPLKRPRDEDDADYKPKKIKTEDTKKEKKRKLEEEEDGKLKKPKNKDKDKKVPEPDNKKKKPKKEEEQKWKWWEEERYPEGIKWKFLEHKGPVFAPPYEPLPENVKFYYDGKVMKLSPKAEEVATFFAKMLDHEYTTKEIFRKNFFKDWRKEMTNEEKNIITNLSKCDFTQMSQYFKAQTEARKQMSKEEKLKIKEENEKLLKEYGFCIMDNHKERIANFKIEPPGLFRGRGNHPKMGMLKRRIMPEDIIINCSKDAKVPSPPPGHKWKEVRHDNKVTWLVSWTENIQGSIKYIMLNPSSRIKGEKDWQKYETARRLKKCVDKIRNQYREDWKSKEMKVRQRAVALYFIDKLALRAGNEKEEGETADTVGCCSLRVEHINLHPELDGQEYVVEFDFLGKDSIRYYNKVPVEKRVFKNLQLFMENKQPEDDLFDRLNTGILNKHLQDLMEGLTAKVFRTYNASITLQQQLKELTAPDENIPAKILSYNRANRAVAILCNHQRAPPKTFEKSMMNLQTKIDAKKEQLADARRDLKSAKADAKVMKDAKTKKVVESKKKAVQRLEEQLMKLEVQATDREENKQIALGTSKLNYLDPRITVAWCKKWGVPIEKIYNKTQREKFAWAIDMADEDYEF
Briefly: Inhibition of recombinant human topoisomerase-1-mediated relaxation of supercoiled pBR322 DNA at 500 uM after 30 mins by ethidium bromide staining based assay. In short, it runs like this: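 Reactions stopped with loading buffer containing 0.5% SDS, bromophenol blue and 15% glycerol. Products run on a horizontal 0.8% agarose gel in 1× TAE at 4 V/cm for 40 min at room temperature. Gel stained with ethidium bromide and imaged.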

Consider `COC(=O)CCC[C@@H]1[C@H]2CCCN3CCC[C@H](CN1Cc1cn(Cc4ccc(F)cc4)c4ccccc14)[C@@H]23`, for which the IC50 is 8.6 µM with HepG2, 3.5 µM in the assay with CNE-2 and 29.6 µM in the assay on A549.
For `CCn1cc(CN2C[C@H]3CCCN4CCC[C@@H]([C@H]34)[C@H]2CCCC(=O)OC)c2ccccc21`, in that order: 12.8 µM, 19.4 µM and 37.4 µM.
With `CC[C@@]1(O)C(=O)OCc2c1cc1n(c2=O)Cc2cc3ccccc3nc2-1` [CAMPTOTHECIN], the IC50 in the assay on HepG2 came to 13.2 µM; in the assay with CNE-2 it was 0.1 µM; in the assay with A549, 5.5 µM.
For the compound `COC(=O)CCC[C@@H]1[C@H]2CCCN3CCC[C@H](CN1Cc1cn(Cc4ccccc4)c4ccccc14)[C@@H]23`, the IC50 with HepG2 came to 5.5 µM; in the assay on CNE-2 it was 3.3 µM; with A549, 43.4 µM. Further, the inhibition entry in assay [1] is “Active”.
`COC(=O)CCC[C@@H]1[C@H]2CCCN3CCC[C@H](CN1Cc1c[nH]c4ccc(F)cc14)[C@@H]23`: the IC50 in the assay with HepG2, with CNE-2 and with A549 was over 50 µM in each case.
As for `COC(=O)CCC[C@@H]1[C@H]2CCCN3CCC[C@H](CN1Cc1cn(Cc4c(Cl)cccc4Cl)c4ccccc14)[C@@H]23`, the concentration for half-maximal inhibition (IC50) in the assay on HepG2 stood at 8.5 µM; with CNE-2, 6.7 µM; in the assay on A549 it was 3.7 µM.
For `COC(=O)CCC[C@@H]1[C@H]2CCCN3CCC[C@H](CN1Cc1cn(C)c4ccccc14)[C@@H]23`, in that order: 15.2 µM, 43.4 µM and 42.8 µM.
As to `OCCCC[C@@H]1[C@H]2CCCN3CCC[C@H](CN1Cc1cn(Cc4ccccc4)c4ccccc14)[C@@H]23`, the IC50 came to 2.3 µM in the assay on HepG2, 2.2 µM in the assay on CNE-2 and 33.7 µM in the assay on A549. In addition, the inhibition entry in assay [1] was “Active”.
With `COC(=O)CCC[C@@H]1[C@H]2CCCN3CCC[C@H](CN1Cc1c[nH]c4cccc(F)c14)[C@@H]23`, the IC50 in the assay on HepG2, with CNE-2 and in the assay with A549 was over 50 µM each time.
For the compound `COC(=O)CCC[C@@H]1[C@H]2CCCN3CCC[C@H](CN1Cc1cn(Cc4ccc(Cl)cc4)c4ccc(F)cc14)[C@@H]23`, the IC50 in the assay with HepG2 was 7.3 µM; in the assay on CNE-2, 6.1 µM; in the assay on A549, 10.6 µM.
`COC(=O)CCC[C@@H]1[C@H]2CCCN3CCC[C@H](CN1Cc1cn(Cc4ccc5ccccc5c4)c4ccccc14)[C@@H]23`: the IC50 was 8.6 µM in the assay with HepG2, 7.8 µM in the assay with CNE-2 and 24 µM in the assay with A549. Besides, in assay [1], the inhibition entry was “Active”.
In the case of `COC(=O)CCC[C@@H]1[C@H]2CCCN3CCC[C@H](CN1Cc1cn(Cc4c(Cl)cccc4Cl)c4ccc(F)cc14)[C@@H]23`, the IC50 in the assay on HepG2 turned out to be 18.4 µM; in the assay with CNE-2, 9.3 µM; in the assay with A549 it was 39.8 µM.
`COC(=O)CCC[C@@H]1[C@H]2CCCN3CCC[C@H](CN1Cc1cn(Cc4ccc(Br)cc4)c4ccccc14)[C@@H]23`: the IC50 turned out to be 4.8 µM in the assay with HepG2, 4.3 µM in the assay on CNE-2 and 3.5 µM in the assay with A549.
For `COC(=O)CCC[C@@H]1[C@H]2CCCN3CCC[C@H](CN1Cc1c[nH]c4ccccc14)[C@@H]23`, in that order: 36.5 µM, 12.1 µM and 27.8 µM.
For `CCCCn1cc(CN2C[C@H]3CCCN4CCC[C@@H]([C@H]34)[C@H]2CCCC(=O)OC)c2ccccc21`, in that order: 6.2 µM, 8.6 µM and 42.8 µM.
Take `COC(=O)CCC[C@@H]1[C@H]2CCCN3CCC[C@H](CN1Cc1cn(Cc4ccc(Cl)cc4)c4ccccc14)[C@@H]23`: the results for the IC50 in the assay with HepG2, with CNE-2 and in the assay with A549 were 6.5 µM, 4.6 µM and 5.2 µM, respectively. In assay [1], the inhibition entry was “Active”.
Consider `COC(=O)CCC[C@@H]1[C@H]2CCCN3CCC[C@H](CN1Cc1cn(CC4CC4)c4ccccc14)[C@@H]23`, for which the values for the half-maximal inhibitory concentration (IC50) in the assay with HepG2, in the assay on CNE-2 and in the assay on A549 were 14.4 µM, 13.4 µM and 30.3 µM, respectively.
For `COC(=O)CCC[C@@H]1[C@H]2CCCN3CCC[C@H](CN1Cc1c[nH]c4ccc(Cl)cc14)[C@@H]23`, in that order: over 50 µM, 17.9 µM and over 50 µM.
For `COC(=O)CCC[C@@H]1[C@H]2CCCN3CCC[C@H](CN1Cc1cn(Cc4ccc(C(F)(F)F)cc4)c4ccc(F)cc14)[C@@H]23`, in that order: 7.7 µM, 6.9 µM and 12.8 µM.
For `COC(=O)CCC[C@@H]1[C@H]2CCCN3CCC[C@H](CN1Cc1c[nH]c4cc(F)ccc14)[C@@H]23`, in that order: over 50 µM, 17.1 µM and over 50 µM.
`COC(=O)CCC[C@@H]1[C@H]2CCCN3CCC[C@H](CN1Cc1cn(Cc4ccccc4F)c4ccccc14)[C@@H]23`: the 50% inhibitory concentration (IC50) in the assay with HepG2 is 21.7 µM; with CNE-2, 14.8 µM; with A549, 49.3 µM.
Regarding `COC(=O)CCC[C@@H]1[C@H]2CCCN3CCC[C@H](CN1Cc1c[nH]c4ccc(OC)cc14)[C@@H]23`, the half-maximal inhibitory concentration (IC50) in the assay with HepG2, with CNE-2 and with A549 was over 50 µM throughout.
As for `COC(=O)CCC[C@@H]1[C@H]2CCCN3CCC[C@H](CN1Cc1c[nH]c4ccc(C)cc14)[C@@H]23`, the IC50 is 23.8 µM with HepG2, 49.4 µM in the assay on CNE-2 and over 50 µM in the assay with A549.
For `COC(=O)CCC[C@@H]1[C@H]2CCCN3CCC[C@H](CN1Cc1c(C(=O)OC)[nH]c4ccccc14)[C@@H]23`, in that order: over 50 µM, 26.4 µM and over 50 µM.
With `COC(=O)CCC[C@@H]1[C@H]2CCCN3CCC[C@H](CN1Cc1cn(Cc4cccc(F)c4)c4ccccc14)[C@@H]23`, the results for the concentration for half-maximal inhibition (IC50) with HepG2, in the assay on CNE-2 and in the assay with A549 were 12.1 µM, 12.1 µM and 42.3 µM, respectively.
Consider `COC(=O)CCC[C@@H]1[C@H]2CCCN3CCC[C@H](CN1Cc1c[nH]c4ccc(Br)cc14)[C@@H]23`, for which the IC50 with HepG2 was 31.8 µM; in the assay with CNE-2 it was 20.2 µM; with A549, 39.9 µM.
For `OCCCC[C@@H]1[C@H]2CCCN3CCC[C@H](CN1Cc1c[nH]c4ccccc14)[C@@H]23`, in that order: over 50 µM, over 50 µM and over 50 µM.
For `COC(=O)CCC[C@@H]1[C@H]2CCCN3CCC[C@H](CN1Cc1cn(Cc4ccc(C(F)(F)F)cc4)c4ccccc14)[C@@H]23`, in that order: 6.1 µM, 4.8 µM and 7.4 µM.
For `COC(=O)CCC[C@@H]1[C@H]2CCCN3CCC[C@H](CN1Cc1c[nH]c4ccc(C#N)cc14)[C@@H]23`, in that order: over 50 µM, 15.3 µM and over 50 µM.
Regarding `COC(=O)CCC[C@@H]1[C@H]2CCCN3CCC[C@H](CN1Cc1c[nH]c4ccc([N+](=O)[O-])cc14)[C@@H]23`, the IC50 in the assay with HepG2, with CNE-2 and in the assay with A549 was over 50 µM each time.
